Holding throughout (format): nucleic-acid assay
Test [1] has as its system Nucleic Acid. Kind of test: Binding affinity to A3T3 repeat containing DNA5(3) (unknown origin) assessed as cooperativity with DNA at 10 nM by fluorescence titration based McGhee-von Hippel analysis. A digest of the protocol: (§1)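 Ligand at 10 nM in 3.0 mM HEPES, 3.0 mM NaCl, pH 7.0 is stirred 4 h at room temperature in a quartz cell. DNA is added in aliquots, 0–0.8 μM (0–4 μM in A3T3), with 1 h stirring after each addition. Fluorescence is read with 363 nm excitation at 25 °C and ΔF is plotted against A3T3 concentration. Data are fitted to a two-mode (high/low affinity) model. McGhee–von Hippel analysis then gives n, K and ω.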

The test system of test [2] is Nucleic Acid. The test can be described thus: Binding affinity to A3T3 repeat not-containing DNA0 (unknown origin) assessed as increase in fluorescence intensity at 10 nM by fluorescence titration method. The procedure, abridged:
as §1

The subject of test [3] is Nucleic Acid. The test can be described thus: Binding affinity to A3T3 repeat containing DNA5(3) (unknown origin) assessed as quinoline region-induced shift to shorter wavelength (328.5 to 326.5 nm) with % increase in intensity at 5 uM by UV-vis spectroscopy. A digest of the protocol: (§2)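 UV–vis spectra of 5 μM ligand with or without DNA5(3), in 3.0 mM HEPES, 3.0 mM NaCl, pH 7.0, 25 °C. Samples are stirred 7 h at room temperature before measurement. Band shifts and % absorbance change are recorded for the Hoechst and quinoline regions.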

For test [4], the system named is Nucleic Acid. Kind of test: Binding affinity to A3T3 repeat containing DNA5(3) (unknown origin) assessed as association constant for changes at 327 nm at 0 to 4 uM by CD spectroscopy.
Test [5] relates to Nucleic Acid. Kind of test: Binding affinity to A3T3 repeat containing DNA5(3) (unknown origin) assessed as association constant for changes at 275 nm at 0 to 4 uM by CD spectroscopy.
The subject of test [6] is Nucleic Acid. The test can be described thus: Binding affinity to A3T3 repeat containing DNA5(3) (unknown origin) at 0 to 4 uM by CD spectroscopy.
Test [7] deals with Nucleic Acid. The test can be described thus: Binding affinity to A3T3 repeat containing DNA1 (unknown origin) at 10 uM by CD spectroscopy. The procedure, abridged:
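CD spectrum of DNA1 (5 μM in A3T3) recorded alone and with ligand at 10 μM (2 equiv relative to A3T3).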

The test system of test [8] is Nucleic Acid. The test can be described thus: Binding affinity to A3T3 repeat containing DNA5(3) (unknown origin) at 5 uM by UV-vis spectroscopy. A digest of the protocol: as §2
Test [9] deals with Nucleic Acid. Kind of test: Binding affinity to A3T3 repeat containing DNA5(3) (unknown origin) assessed as Hoechst region-induced shift to longer wavelength (372.5 to 384.5 nm) with increase in intensity at 5 uM by UV-vis spectroscopy. A digest of the protocol:
as §2

Calls of active or inactive are those of the source. No cut-off for these calls is given here.

Turning to `CN1CCN(c2cc(C(=O)NCCN(CCC(=O)NCCOCCOCCNC(=O)COc3ccc4cnccc4c3)CCC(=O)NCCOCCOCCNC(=O)COc3ccc4cnccc4c3)c3nc(-c4ccc5nc(-c6ccc(O)cc6)[nH]c5c4)[nH]c3c2)CC1`, the outcome in the test on Nucleic Acid [1] was Active.
Consider `CN1CCN(c2cc(C(=O)NCCN(CCC(=O)NCCOCCOCCNC(=O)COc3ccc4ncccc4c3)CCC(=O)NCCOCCOCCNC(=O)COc3ccc4ncccc4c3)c3nc(-c4ccc5nc(-c6ccc(O)cc6)[nH]c5c4)[nH]c3c2)CC1`, for which the result in the test with Nucleic Acid [2] and in the test on Nucleic Acid [7] was inactive. For the same compound, the Activity in the test on Nucleic Acid [3] was 43%; in the test with Nucleic Acid [9], 50%. Further, the K stood at 3.9 ×10⁵ /M in the test with Nucleic Acid [4] and 6.5 ×10⁶ /M with Nucleic Acid [5]. The result with Nucleic Acid [6], in the test on Nucleic Acid [8] and with Nucleic Acid [1] was Active.
Take `CN1CCN(c2cc(C(=O)NCCN(CCC(=O)NCCOCCOCC(=O)NCCOCCOCCNC(=O)COc3ccc4ncccc4c3)CCC(=O)NCCOCCOCC(=O)NCCOCCOCCNC(=O)COc3ccc4ncccc4c3)c3nc(-c4ccc5nc(-c6ccc(O)cc6)[nH]c5c4)[nH]c3c2)CC1`: the result in the test with Nucleic Acid [1] was inactive.
Consider `CN1CCN(c2cc(C(=O)NCCN(CCC(=O)NCCNC(=O)COc3ccc4ncccc4c3)CCC(=O)NCCNC(=O)COc3ccc4ncccc4c3)c3nc(-c4ccc5nc(-c6ccc(O)cc6)[nH]c5c4)[nH]c3c2)CC1`, for which the result in the test on Nucleic Acid [1] was inactive.
Turning to `CN1CCN(c2cc(C(=O)NCCN(CCC(=O)NCCOCCOCCNC(=O)COc3cccnc3)CCC(=O)NCCOCCOCCNC(=O)COc3cccnc3)c3nc(-c4ccc5nc(-c6ccc(O)cc6)[nH]c5c4)[nH]c3c2)CC1`, the result in the test with Nucleic Acid [1] was inactive.
In the case of `CN1CCN(c2cc(C(=O)NCCN(CCC(=O)NCCOCCOCCNC(=O)COc3ccc4ncccc4c3Br)CCC(=O)NCCOCCOCCNC(=O)COc3ccc4ncccc4c3Br)c3nc(-c4ccc5nc(-c6ccc(O)cc6)[nH]c5c4)[nH]c3c2)CC1`, the outcome in the test on Nucleic Acid [8] was inactive.
For the compound `CN1CCN(c2cc(C(=O)NCCN(CCC(=O)NCCOCCOCCNC(=O)COc3ccc4ccccc4n3)CCC(=O)NCCOCCOCCNC(=O)COc3ccc4ccccc4n3)c3nc(-c4ccc5nc(-c6ccc(O)cc6)[nH]c5c4)[nH]c3c2)CC1`, the outcome in the test with Nucleic Acid [1] was inactive.
The same measure, in the same setting: for `CN1CCN(c2cc(C(=O)NCCN(CCC(=O)NCCOCCOCCNC(=O)COc3ccc4ccccc4c3)CCC(=O)NCCOCCOCCNC(=O)COc3ccc4ccccc4c3)c3nc(-c4ccc5nc(-c6ccc(O)cc6)[nH]c5c4)[nH]c3c2)CC1` the value was “Active”; for `CN1CCN(c2cc(C(=O)NCCN(CCC(=O)NCCOCCOCCNC(=O)COc3ccc4nccnc4c3)CCC(=O)NCCOCCOCCNC(=O)COc3ccc4nccnc4c3)c3nc(-c4ccc5nc(-c6ccc(O)cc6)[nH]c5c4)[nH]c3c2)CC1`, “inactive”.
